Data taken from ChEMBL document CHEMBL3286319, “Hyafurones, hyapyrrolines, and hyapyrones: polyketides from Hyalangium minutum” (J Nat Prod, 2014).
Values after ≈ are worked out from the molar mass of the structure shown. Active and inactive are the calls of the source. The rule behind the calls is not given here.

Key:
[1] = test system: Schizosaccharomyces pombe; assay: Antifungal activity against Schizosaccharomyces pombe by serial dilution method; type: functional
How it was run: (§1)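 MIC by 1:1 serial dilution in 96-well microtiter plates. Yeasts and fungi were grown in MYC medium (1.0% glucose, 1.0% phytone peptone, 50 mM HEPES, pH 7.0).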

Mucor hiemalis = assay: Antifungal activity against Mucor hiemalis by serial dilution method; type: functional; how it was run: as §1
Candida albicans = assay: Antifungal activity against Candida albicans by serial dilution method; type: functional; how it was run: as §1
Staphylococcus aureus = assay: Antibacterial activity against Staphylococcus aureus by serial dilution method; type: functional
Wickerhamomyces anomalus = assay: Antifungal activity against Pichia anomala by serial dilution method; type: functional; details: Hansenula anomala; how it was run: as §1
Mycolicibacterium phlei = assay: Antibacterial activity against Mycobacterium phlei by serial dilution method; type: functional
Micrococcus luteus = assay: Antibacterial activity against Micrococcus luteus by serial dilution method; type: functional
Nocardia = assay: Antibacterial activity against Nocardia flava by serial dilution method; type: functional
Rhodotorula glutinis = assay: Antifungal activity against Rhodotorula glutinis by serial dilution method; type: functional; how it was run: as §1
Escherichia coli = assay: Antibacterial activity against Escherichia coli TolC by serial dilution method; type: functional
[2] = test system: Chromobacterium violaceum; assay: Antibacterial activity against Chromobacterium violaceum by serial dilution method; type: functional
Pseudomonas aeruginosa = assay: Antibacterial activity against Pseudomonas aeruginosa by serial dilution method; type: functional
L929 = assay: Cytotoxicity against mouse L929 cells by MTT assay; type: cell-based
Trypanosoma cruzi = assay: Antiparasitic activity against Trypanosoma cruzi; type: functional, organism-based
HUVEC = assay: Cytotoxicity against HUVEC by MTT assay; type: cell-based; details: Homo sapiens
Plasmodium falciparum = assay: Antiparasitic activity against Plasmodium falciparum K1; type: functional, organism-based
[3] = test system: Trypanosoma brucei rhodesiense; assay: Antiparasitic activity against Trypanosoma brucei rhodesiense; type: functional, organism-based
Leishmania donovani = assay: Antiparasitic activity against Leishmania donovani axenic amastigotes; type: functional, organism-based

SMILES | MIC [1] | MIC (Mucor hiemalis; read-out: MIC) | MIC (Candida albicans) | MIC (Staphylococcus aureus) | MIC (Wickerhamomyces anomalus) | MIC (Mycolicibacterium phlei) | MIC (Micrococcus luteus) | MIC (Nocardia; read-out: MIC) | MIC (Rhodotorula glutinis) | MIC (Escherichia coli) | MIC [2] | MIC (Pseudomonas aeruginosa) | MIC (Nocardia) | IC50 (L929) | MIC (Mucor hiemalis) | Activity (Trypanosoma cruzi) | IC50 (HUVEC) | Activity (Plasmodium falciparum) | Activity [3] | Activity (Leishmania donovani)
CC1=C(CC(O)CC(O)\C=C/C=C/C(C)=C/C=C/C(C)C(O)C(C)CCc2ccccc2)[N+](C)(CCO)C(C)(O)C1=O (stereo not given) | > 67 µg/mL | > 67 µg/mL | > 67 µg/mL | > 67 µg/mL | > 67 µg/mL | > 67 µg/mL | > 67 µg/mL | > 67 µg/mL | > 67 µg/mL | > 67 µg/mL | > 67 µg/mL | > 67 µg/mL |  |  |  |  |  |  |  | 
CC1=C(O)C(C)O/C(=C/CC(O)\C=C/C=C/C(C)=C/C=C/C(C)C(O)C(C)CCc2ccccc2)C1=O (stereo not given) | > 67 µg/mL | ≤ 67 µg/mL | > 67 µg/mL | > 67 µg/mL | > 67 µg/mL | > 67 µg/mL | > 67 µg/mL |  | > 67 µg/mL | > 67 µg/mL | > 67 µg/mL | > 67 µg/mL | > 67 µg/mL |  |  |  |  |  |  | 
CC(/C=C/CCCC/C=C/c1oc(=O)c(C)c(O)c1C)=C\C=C\C(C)C(O)C(C)CCc1ccccc1 (stereo not given) | > 67 µg/mL | 33.3 µg/mL (≈ 66 µM) | > 67 µg/mL | > 67 µg/mL | > 67 µg/mL | > 67 µg/mL | > 67 µg/mL | 16.6 µg/mL (≈ 32.9 µM) | > 67 µg/mL | > 67 µg/mL | > 67 µg/mL | > 67 µg/mL |  | 22 µM |  |  |  |  |  | 
CC1=C(CC(O)CC(O)\C=C/C=C/C(C)=C/C=C/C(C)C(O)C(C)CCc2ccccc2)N(CCO)C(C)(O)C1=O (stereo not given) | > 67 µg/mL |  | > 67 µg/mL | > 67 µg/mL | > 67 µg/mL | > 67 µg/mL | > 67 µg/mL |  | > 67 µg/mL | > 67 µg/mL | > 67 µg/mL | > 67 µg/mL | > 67 µg/mL |  | > 67 µg/mL |  |  |  |  | 
CC1=C(CC(O)CC(O)/C=C/C=C/C(C)=C/C=C/C(C)C(O)C(C)CCc2ccccc2)OC(C)(O)C1=O (stereo not given) | > 67 µg/mL |  | > 67 µg/mL | > 67 µg/mL | > 67 µg/mL | > 67 µg/mL | > 67 µg/mL |  | > 67 µg/mL | > 67 µg/mL | > 67 µg/mL | > 67 µg/mL | > 67 µg/mL |  | > 67 µg/mL |  |  |  |  | 
CC1=C(/C=C/CC(O)\C=C/C=C/C(C)=C/C=C/C(C)C(O)C(C)CCc2ccccc2)OC(C)(O)C1=O (stereo not given) | > 67 µg/mL |  | > 67 µg/mL | > 67 µg/mL | > 67 µg/mL | > 67 µg/mL | > 67 µg/mL | 8.3 µg/mL (≈ 16.4 µM) | > 67 µg/mL | > 67 µg/mL | > 67 µg/mL | > 67 µg/mL |  |  | > 67 µg/mL |  |  |  |  | 
CC1=C(CC(O)CC(O)\C=C/C=C/C(C)=C/C=C/C(C)C(O)C(C)CCc2ccccc2)OC(C)(O)C1=O (stereo not given) | > 67 µg/mL |  | > 67 µg/mL | > 67 µg/mL | > 67 µg/mL | > 67 µg/mL | > 67 µg/mL |  | > 67 µg/mL | > 67 µg/mL | > 67 µg/mL | > 67 µg/mL | > 67 µg/mL |  | > 67 µg/mL | inactive | 2.67 µM | inactive | inactive | inactive
